Common to all, as to type: functional
The subject of one assay is NCI-H460. The experiment in a line: Antiproliferative activity against human NCI-H460 cells assessed as growth inhibition at 3.16 ug/ml after 48 hrs by XTT assay. An outline of the steps: (§1)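 This is the same 48 h XTT assay: 10-point half-log series, 0.3% final DMSO, 3 h XTT/PMS, A490, with untreated cells as 0% and blanks as 100% inhibition. Inhibition at the highest tested concentration was scored as none (<30%) or moderate (≥30%).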
(In general: Tetrazolium assays rely on reduction of a dye to a coloured formazan, in cell work by metabolically active cells.)

The nature of assay [1]: (§2) Antiproliferative activity against human RKOp27 cells assessed as growth inhibition at 3.16 ug/ml after 48 hrs by XTT assay. To be noted: RKOp27, 48 h. An outline of the steps: as §1
The subject of another assay is RKOp27. The description is as §2. An outline of the steps:
as §1

Another assay relates to KB. The assay can be described thus: Antiproliferative activity against human KB/HeLa cells assessed as growth inhibition at 3.16 ug/ml after 48 hrs by XTT assay. The method in brief:
as §1

Assay [2] in a line: (§3) Antiproliferative activity against human RKOp27IND cells assessed as growth inhibition at 3.16 ug/ml after 48 hrs by XTT assay. An outline of the steps: as §1
The species named for a further assay is Homo sapiens. The description is as §3. An outline of the steps:
as §1

Another assay concerns SK-OV-3. The assay can be described thus: Antiproliferative activity against human SKOV3 cells assessed as growth inhibition at 3.16 ug/ml after 48 hrs by XTT assay. The method in brief: as §1
Another assay has as its system SF-268. The assay can be described thus: Antiproliferative activity against human SF268 cells assessed as growth inhibition at 3.16 ug/ml after 48 hrs by XTT assay. An outline of the steps:
as §1

Active and inactive are the calls of the source. The rule behind the calls is not given here.

As usually defined, the inhibition is the share of the control response that was lost under treatment.

For `CN(C)CCc1cn(CCOS(C)(=O)=O)c2c1C(=O)c1ccncc1C2=O`, the inhibition entry with NCI-H460, in the assay with RKOp27, in the assay on KB, in the assay listed under Homo sapiens, in the assay with SK-OV-3 and in the assay with SF-268 was “inactive” in each case. In addition, the inhibition at 3.16 µg/mL with NCI-H460 (NCI-H460, 48 h) was < 30%; in assay [1] it was < 30%; in assay [2], < 30%.

Source of the values: ChEMBL document CHEMBL1770061, “Synthesis and antiproliferative activity of new cytotoxic azanaphthoquinone pyrrolo-annelated derivatives: Part II” (Bioorg Med Chem Lett, 2011).
